Assay results reported in ChEMBL document CHEMBL1129543, “Synthesis and evaluation of N-(phenylacetyl)trifluoromethanesulfonamides as anticonvulsant agents” (J Med Chem, 1996).

How the values were obtained:
Rattus norvegicus [1] = assay: Median Effective dose was evaluated by Subcutaneous pentylenetetrazole seizure test in Rats by oral administration up to 40 mg/kg; b=no protection; assay type: functional, organism-based; design: dose 40 mg/kg
Outline: (§1)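 Oral dosing in 30% PEG 400: phase IV in mice (0.01 mL/g), phase VI in Sprague-Dawley rats (0.004 mL/g). ED50/TD50 found as in phase II, at the stated time of peak effect. MES current 50 mA in mice, 150 mA in rats. PTZ sc 85 mg/kg in mice, 70 mg/kg in rats. Toxicity by rotorod in mice; positional sense, gait and stance in rats. PI = TD50/ED50.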

Rattus norvegicus [2] = species: Rattus norvegicus; assay: Protective index (TD50/ED50) was determined against MES induced seizure in rat.; assay type: functional
Outline: as §1, with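 “rats.” for “rats. PTZ sc 85 mg/kg in mice, 70 mg/kg in rats.”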

Mus musculus [3] = assay: Inhibition of seizures induced in mice by a convulsant dose of strychnine through ip administration; assay type: functional
Outline: (§2)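 Phase V differentiation in mice: test drug given ip at time of peak therapeutic effect, then the CD₉₇ of each convulsant (picrotoxin, bicuculline, strychnine) given ip as a 0.5% solution; observation 30 min for bicuculline and strychnine, 45 min for picrotoxin. Drug in 30% PEG 400, 0.01 mL/g. ED₅₀ with 95% confidence intervals from ≥3 points in the 10-90% protection range, groups of 6-12 mice.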

Mus musculus [4] = assay: Time to peak effect in mice was evaluated by Maximal electroshock seizure (MES) test in hours by oral administration; assay type: functional; outline: as §1
Mus musculus [5] = assay: Inhibition of seizures induced in mice by a convulsant dose of up to 300 mg/kg; d= No protection; assay type: functional, organism-based; design: dose 300 mg/kg
Outline: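 Convulsant (bicuculline, picrotoxin, strychnine or PTZ) given at CD97 as a 0.5% solution. Observed 30 min (45 min for picrotoxin). PI uses ip mouse TD50.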

Rattus norvegicus [6] = species: Rattus norvegicus; assay: Induction of p-nitroanisole-O-dimethylase enzyme was evaluated in units of nmol/min per mg liver of chronic treated rats; assay type: functional
Outline: (§3)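 Rats (eight per group) given 6 mg/kg po daily, then kept on the same regimen 2 more days. Weights taken on day 7. On day 8 rats decapitated; livers perfused with 0.9% NaCl, weighed and homogenized in 0.25 M sucrose. Microsomal assays per Franklin and Estabrook. Values given as average and deviation.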

Rattus norvegicus [7] = species: Rattus norvegicus; assay: Protective index (TD50/ED50) was determined against scMet induced seizure in rat.; assay type: functional
Outline: as §1, with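 “rats.” for “rats. PTZ sc 85 mg/kg in mice, 70 mg/kg in rats.”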

Rattus norvegicus [8] = assay: The loss of righting reflex time was evaluated in acute control rats by hexobarbital injection at a hypnotic dose 100 mg/kg; assay type: functional
Outline: (§4)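 Rats, eight per group, dosed po daily: vehicle for 4 days then 6 mg/kg on day 5 (acute), or 6 mg/kg daily for 5 days (chronic). Hexobarbital 100 mg/kg ip on day 6. Loss-of-righting-reflex time recorded to the nearest minute; group mean taken.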

Mus musculus [9] = assay: Anti-seizure activity was evaluated by Subcutaneous pentylenetetrazole seizure test at dose 600 mg/kg after 0.5 hours; + denotes neurotoxicity; assay type: functional, organism-based; design: dose 600 mg/kg
Outline: (§5)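 Phase I screen in mice: ip dosing at 30, 100, 300 and 600 mg/kg in 30% PEG 400, read 0.5 h and 4 h after. Pentylenetetrazol given sc at CD97 (85 mg/kg). Protection means no clonic spasm of at least 5 s over 30 min. Scored ++++ to + for 30 to 600 mg/kg.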

Rattus norvegicus [10] = species: Rattus norvegicus; assay: Total liver Protein up to 7th day was evaluated in mg/liver of chronic treated rats; assay type: functional; outline: as §3
Rattus norvegicus [11] = assay: Median Effective dose was evaluated by Maximal electroshock seizure (MES) test in Rats by oral administration; assay type: functional
Mus musculus [12] = assay: Median effective dose was evaluated by subcutaneous pentylenetetrazole seizure test through intraperitoneal administration; assay type: functional
Outline: (§6)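 Phase II in mice, ip dosing in 30% PEG 400. Groups of 6-12 mice per dose until at least three points fall in 10-90% protection. […] MES: 50 mA, 0.2 s corneal. scMet: pentylenetetrazol 85 mg/kg sc.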

Mus musculus [13] = assay: Anti-seizure activity was evaluated by Neurologic toxicity (rotarod test) at dose 600 mg/kg after 0.5 hours; + denotes neurotoxicity; assay type: functional, organism-based; design: dose 600 mg/kg
Outline: (§7)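 Phase I neurotoxicity in mice by rotorod ataxia test. Compound given ip at 30, 100, 300 or 600 mg/kg in 30% PEG 400, read 0.5 h and 4 h after. Scored ++++ to + for toxicity at 30 to 600 mg/kg; - means no toxicity.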

Mus musculus [14] = species: Mus musculus; assay: Median hypnotic dose was evaluated by loss of righting reflex; assay type: functional
Rattus norvegicus [15] = assay: The loss of righting reflex time was evaluated in chronic treated rats by hexobarbital injection at a hypnotic dose 100 mg/kg; assay type: functional; outline: as §4
Mus musculus [16] = assay: Median Effective dose was evaluated by Subcutaneous pentylenetetrazole seizure test in mice by oral administration; assay type: functional
Rattus norvegicus [17] = assay: Time to peak effect in Rats was evaluated by Neurologic toxicity (rotarod test) in hours by oral administration; assay type: functional
Mus musculus [18] = assay: Inhibition of picrotoxin-induced seizures in mice by ip administration up to 300 mg/kg (d=No protection); assay type: functional, organism-based; design: dose 300 mg/kg; outline: as §2
Mus musculus [19] = assay: (§8) Median effective dose was evaluated by Maximal electroshock seizure test through intraperitoneal administration; assay type: functional; conditions: ip; outline: as §6
Rattus norvegicus [20] = assay: Time to peak effect in Rats was evaluated by Maximal electroshock seizure (MES) test in hours by oral administration; assay type: functional; outline: as §1
Mus musculus [21] = assay: Median lethal dose was evaluated by mortality after 24 hr through ip injection administration; d= Hypnosis and death occurred; assay type: ADME, organism-based; conditions: in vivo
Outline: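 Mice were dosed ip in 30% PEG 400. Mortality was scored 24 h after injection in groups of eight. The 24-h LD₅₀ was derived as for the ED₅₀/TD₅₀, with 95% confidence intervals.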

Rattus norvegicus [22] = assay: […] was evaluated by Neurologic toxicity (rotarod test) in Rats by oral administration; assay type: functional
Mus musculus [23] = assay: […] was evaluated by Neurologic toxicity (rotarod test) in mice by oral administration; assay type: functional; outline: as §1
Mus musculus [24] = assay: Time to peak effect in mice was evaluated by Neurologic toxicity (rotarod test) in hours by oral administration; assay type: functional; outline: as §1
Mus musculus [25] = assay: Median toxic dose was evaluated by […] through intraperitoneal administration; assay type: functional
Mus musculus [26] = species: Mus musculus; assay: Anti-seizure activity was evaluated by Neurologic toxicity (rotarod test) after 4.0 hours; - denotes no antiseizure activity; assay type: functional, organism-based; outline: as §7
Mus musculus [27] = species: Mus musculus; assay: Time to peak toxicity was evaluated by Maximal electroshock seizure test in hours; assay type: functional
Rattus norvegicus [28] = assay: Time to peak effect in Rats was evaluated by Subcutaneous pentylenetetrazole seizure test in hours by oral administration; assay type: functional; outline: as §1
Rattus norvegicus [29] = species: Rattus norvegicus; assay: Induction of cytochrome P-450 enzyme was evaluated in units of nmol of enzyme/mg liver of chronic treated rats
Mus musculus [30] = assay: Time to peak effect in mice was evaluated by Subcutaneous pentylenetetrazole seizure test in hours by oral administration; assay type: functional; outline: as §1
Mus musculus [31] = assay: Median Effective dose was evaluated by Maximal electroshock seizure (MES) test in mice by oral administration; assay type: functional
Rattus norvegicus [32] = species: Rattus norvegicus; assay: zInduction of NADPH cytochrome C reductase enzyme was evaluated in units of nmol/min per mg liver of chronic treated rats; assay type: functional; outline: as §3
Rattus norvegicus [33] = species: Rattus norvegicus; assay: Total body weight up to 7th day was evaluated in grams of chronic treated rats; assay type: functional; outline: as §3
Mus musculus [34] = species: Mus musculus; assay: Time to peak activity was evaluated by Maximal electroshock seizure test in hours; assay type: functional
Mus musculus [35] = assay: Anti-seizure activity was evaluated by Neurologic toxicity (rotarod test) at dose 600 mg/kg after 4.0 hours; + denotes neurotoxicity; assay type: functional, organism-based; design: dose 600 mg/kg; outline: as §7
Mus musculus [36] = assay: Anti-seizure activity was evaluated by Subcutaneous pentylenetetrazole seizure test at dose 300 mg/kg after 4.0 hours; ++ denotes antiseizure activity; assay type: functional, organism-based; design: dose 300 mg/kg; outline: as §5
Mus musculus [37] = assay: Anti-seizure activity was evaluated by Neurologic toxicity (rotarod test) at dose 300 mg/kg after 0.5 hours; ++ denotes antiseizure activity; assay type: functional, organism-based; design: dose 300 mg/kg; outline: as §7
Mus musculus [38] = assay: Anti-seizure activity was evaluated by Maximal electroshock seizure (MES) test at dose 300 mg/kg after 0.5 hours; ++ denotes antiseizure activity; assay type: functional, organism-based; design: dose 300 mg/kg
Outline: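 Phase I screen in mice: ip injection at 30, 100, 300 and 600 mg/kg in 30% PEG 400 (0.01 mL/g). Test run 0.5 h and 4 h after dosing. 60-Hz AC, 50 mA, via corneal electrodes for 0.2 s. Protection means abolition of hind-leg tonic extension. Scored ++++ to + for activity at 30 to 600 mg/kg.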

Mus musculus [39] = assay: as §8; assay type: functional; conditions: ip; remark: listed apart in the source
Outline: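 Phase II in mice, ip dosing in 30% PEG 400. Groups of 6-12 mice per dose until at least three points fall in 10-90% protection.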

In the case of `O=C(Cc1ccccc1)NS(=O)(=O)C(F)(F)F`, the ED50 (Rattus norvegicus [1]) is reported as “No protection”, the PI (Rattus norvegicus [2]) is reported as 53 and the ED50 (Mus musculus [3]) is reported as 56 mg/kg. The TPE (Mus musculus [4]) was 8 h, the ED50 (Mus musculus [5]) was “No protection” and the Induction (Rattus norvegicus [6]) was 0.36. For the same compound, the PI (Rattus norvegicus [7]) was 34, the Sleep time (Rattus norvegicus [8]) was 33 and the Activity (Mus musculus [9]) was “Antiseizure activity”. For the same compound, the Protein (Rattus norvegicus [10]) was 40.4, the ED50 (Rattus norvegicus [11]) was 6.1 mg/kg and the ED50 (Mus musculus [12]) was 10 mg/kg. The Activity (Mus musculus [13]) was “Antiseizure activity”, the HD50 (Mus musculus [14]) was 522 mg/kg and the Sleep time (Rattus norvegicus [15]) was 51. The ED50 (Mus musculus [16]) was 60 mg/kg, the TPE (Rattus norvegicus [17]) was 24 h and the ED50 (Mus musculus [18]) was “No protection”. The ED50 (Mus musculus [19]) was 6.2 mg/kg, the TPE (Rattus norvegicus [20]) was 8 h and the LD50 (Mus musculus [21]) was “No protection”. It also gave a TD50 (Rattus norvegicus [22]) of 40 mg/kg, a TD50 (Mus musculus [23]) of over 1000 mg/kg and a TPE (Mus musculus [24]) of 24 h. The TD50 (Mus musculus [25]) was 329 mg/kg, the Activity (Mus musculus [26]) was “No activity” and the TPE (Mus musculus [27]) was 24. The TPE (Rattus norvegicus [28]) was 8 h, the Induction (Rattus norvegicus [29]) was 0.41 and the TPE (Mus musculus [30]) was 8 h. The ED50 (Mus musculus [31]) was 8.4 mg/kg, the Induction (Rattus norvegicus [32]) was 109.9 and the Weight (Rattus norvegicus [33]) was 128.8. It also gave a TPE (Mus musculus [34]) of 6.
For `COc1ccc(CC(=O)NS(=O)(=O)C(F)(F)F)cc1`, the Activity (Mus musculus [35]) was “Antiseizure activity”, the PI (Rattus norvegicus [2]) was 17 and the PI (Rattus norvegicus [7]) was 10. The ED50 (Mus musculus [12]) was 53 mg/kg, the Activity (Mus musculus [36]) was “Antiseizure activity” and the Activity (Mus musculus [37]) was “Antiseizure activity”. For the same compound, the Activity (Mus musculus [38]) was “Antiseizure activity”, the TD50 (Mus musculus [25]) was 557 mg/kg and the TPE (Mus musculus [27]) was 0.5. It also gave an ED50 (Mus musculus [39]) of 33 mg/kg and a TPE (Mus musculus [34]) of 2.
